SMILES strings stand for the structures. Some results are limits rather than exact numbers.

These results are taken from ChEMBL document CHEMBL1782042, “Efficient microwave-assisted synthesis and antitumor activity of novel 4,4'-methylenebis[2-(3-aryl-4,5-dihydro-1H-pyrazol-5-yl)phenols]” (Eur J Med Chem, 2011).

One data set concerns COLO 205. The data set is described as follows: Cytotoxicity against human COLO205 cells. The format is cell-based. The procedure, abridged: (§1)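 NCI 60 human tumour cell line screen, second stage at five concentrations (100, 10, 1.0, 0.1 and 0.01 μM). Continuous drug exposure for 48 h, with cell growth estimated by sulforhodamine B protein staining. GI50 is the drug concentration giving a 50% reduction in net protein increase relative to control cells over the incubation.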

The test system of another data set is T47D. The data set can be described thus: Cytotoxicity against human T47D cells. The format is cell-based. The procedure, abridged:
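NCI 60 human tumour cell line screen; five concentration levels (100, 10, 1.0, 0.1 and 0.01 μM), 48 h continuous drug exposure. Cell growth estimated by sulforhodamine B (SRB) protein staining. GI50 taken as the drug concentration giving a 50% reduction in net protein increase relative to control cells over the incubation.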

A further data set has as its system NCI/ADR-RES. The data set is described as follows: Anticancer activity against human NCI/ADR-RES cells after 48 hrs by sulforhodamine B assay. It counts as functional. The procedure, abridged:
(§2)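 NCI 60-cell-line in vitro screen, second stage: five concentration levels (100, 10, 1.0, 0.1 and 0.01 μM) with 48 h continuous drug exposure. Cell growth was estimated by sulforhodamine B protein staining. GI50 is the drug concentration that gives a 50% reduction in net protein increase relative to control cells over the incubation.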

The next data set deals with BT-549. The data set can be described thus: Anticancer activity against human BT549 cells after 48 hrs by sulforhodamine B assay. It counts as functional. As to conditions: BT-549, 48 h. Summed up: as §2
In general terms: Sulforhodamine B stains cellular protein and so reports cell mass.

The subject of a further data set is KM12. The data set is described as follows: Anticancer activity against human KM12 cells after 48 hrs by sulforhodamine B assay. It counts as functional. The conditions noted are these: KM12, 48 h. Summed up: as §2
Another data set relates to MCF7. The data set is described as follows: Cytotoxicity against human MCF7 cells. The format is cell-based. The procedure, abridged:
as §1

For a further data set, the system named is 786-0. The data set can be described thus: Anticancer activity against human 786-0 cells after 48 hrs by sulforhodamine B assay. As to conditions: 786-0, 48 h. It counts as functional. The procedure, abridged: as §2
The next data set concerns K562. The data set is described as follows: Anticancer activity against human K562 cells after 48 hrs by sulforhodamine B assay. The format is functional. As to conditions: K562, 48 h. Summed up:
as §2

The test system of another data set is SF-268. The data set can be described thus: Cytotoxicity against human SF268 cells. The format is cell-based. Summed up: as §1
For another data set, the system named is OVCAR-4. The data set can be described thus: Cytotoxicity against human OVCAR4 cells. It counts as cell-based. Summed up: as §1
The next data set has as its system OVCAR-5. The data set can be described thus: Anticancer activity against human OVCAR5 cells after 48 hrs by sulforhodamine B assay. The format is functional. As to conditions: OVCAR-5, 48 h. Summed up: as §2

With `Oc1ccc(Cc2ccc(O)c(C3CC(c4ccc(Cl)cc4)=NN3)c2)cc1C1CC(c2ccc(Cl)cc2)=NN1` (stereo unspecified), the LC50 in the data set with COLO 205, in the data set on T47D, in the data set with MCF7, in the data set with SF-268 and in the data set with OVCAR-4 was over 100 µM in each case. Moreover, the 50% growth inhibitory concentration (GI50) (in general, the concentration at which growth is held to half of that of the control) in the data set with NCI/ADR-RES was 2.24 µM; with BT-549, 4.78 µM; in the data set on KM12 it was 3.09 µM; in the data set on 786-0, 3.81 µM; in the data set with K562, 1.75 µM; with OVCAR-5, 6.1 µM.
